Data on eight compounds can be found in ChEMBL document CHEMBL1142294, “Design and synthesis of benzo-lipoxin A4 analogs with enhanced stability and potent anti-inflammatory properties” (Bioorg Med Chem Lett, 2008).

As a reminder, the inhibition in vivo is the share of the control response that was lost under treatment.

Structures are written as SMILES.

The test system of one data set is Mus musculus. Put plainly: Antiinflammatory activity against FVB mouse assessed as inhibition of zymosan-induced neutrophil infiltration at 15 ug/kg, iv relative to control. It counts as functional. Put shortly:
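Male FVB mice, 6–8 weeks old, given 15 μg kg⁻¹ by intravenous bolus into the tail vein in 100 μL sterile saline, then an intraperitoneal injection of zymosan A (1 mg/1 mL). Peritoneal lavage was collected at 2 h, and total leukocytes, PMNs and monocytes were counted. PMN inhibition is relative to zymosan A plus saline vehicle. Values are means ± SEM, n = 5–10.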

The nature of data set [1]: Stability assessed as rate of NADH formation in presence of eicosanoid oxido-reductase. It counts as ADME. An outline of the steps: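 Compound at ~15 μM incubated with 50 ng recombinant eicosanoid oxido-reductase in 0.1 M Tris–HCl pH 9.0 with 1 mM NAD⁺, 37 °C, 25 min, while NADH formation was monitored. Initial velocity was taken by linear regression over the linear phase of conversion. Values are means ± SEM, n = 3.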

As to `CCCCC[C@@H](O)/C=C/C=C/c1ccccc1/C=C/[C@@H](O)[C@@H](O)CCCC(=O)OC`, in the data set with Mus musculus, the inhibition in vivo at 0.015 mg/kg worked out at 17.3%. The Stability in data set [1] was 0.14 µM/min.

Turning to `CCCCC[C@@H](O)/C=C/c1cccc(/C=C/[C@@H](O)[C@@H](O)CCCC(=O)OC)c1`, the inhibition in vivo at 0.015 mg/kg in the data set with Mus musculus amounted to 32%. Further, the Stability in data set [1] was determined as 0.45 µM/min.

`CCCCC[C@@H](O)/C=C/c1ccccc1/C=C/[C@@H](O)[C@@H](O)CCCC(=O)OC`: the inhibition in vivo at 0.015 mg/kg in the data set on Mus musculus is 32.2%. Besides, the Stability in data set [1] was 0.19 µM/min.

Consider `CCCCC[C@@H](O)/C=C/C=C\C=C\C=C\[C@@H](O)[C@@H](O)CCCC(=O)O`, for which the Stability in data set [1] was determined as 0.21 µM/min.

On to `COC(=O)CCC[C@H](O)[C@H](O)/C=C/C=C/C=C\C=C\[C@H](O)COc1ccc(F)cc1`, for which, in the data set on Mus musculus, the inhibition in vivo at 0.015 mg/kg was determined as 40.5%.

Regarding `CCCCCC/C=C/c1ccccc1/C=C/[C@@H](O)[C@@H](O)CCCC(=O)OC`, the inhibition in vivo at 0.015 mg/kg in the data set on Mus musculus came out at 23.9%. Also, in data set [1], the Stability came out at 0.04 µM/min.

Turning to `CCCCCC(O)c1ccccc1/C=C/[C@@H](O)[C@@H](O)CCCC(=O)OC` (mixture of isomers), the inhibition in vivo at 0.015 mg/kg in the data set with Mus musculus amounted to 22.3%. In data set [1], the Stability was found to be 0.09 µM/min.

As for `CCCCC[C@H](O)/C=C/C=C\C=C\C=C\[C@@H](O)[C@@H](O)CCCC(=O)O` [LIPOXIN A4], in data set [1], the Stability was 2.42 µM/min.
